A word on the MBC: it is the lowest tested concentration that kills the bacteria rather than only halting them. Low readings indicate more potent killing, high ones less potent killing. In general, IC50 refers to the midpoint of a concentration-inhibition curve. A high value points to weaker potency in that assay. By MIC is commonly meant the least concentration at which growth counts as inhibited.

Structures are written as SMILES. In brackets after ≈: the same amount, converted by molar mass. Activity calls are given as the source filed them. No cut-off for these calls is given here. A value given as a limit tells only on which side of the number the result lay.

One assay has as its system Helicobacter pylori. Briefly: Antimicrobial activity against Helicobacter pylori ATCC 700392. The class given is functional.
Assay [1] in a line: Cytotoxicity against human HepG2(2.2.15) cells after 3 days by MTS assay. The class given is functional, cell-based. The settings on record: HepG2 2.2.15, 72 h. In outline: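 HepG2 2.2.15 cells exposed for 3 days to 2-fold serial dilutions, 1.25–40 μg/mL. Viability read by MTS assay, in triplicate. Expressed as percentage of untreated control. Fluorouracil as positive control.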

Assay [2] relates to Hepatitis B virus. The experiment in a line: Antiviral activity against Hepatitis B virus infected in human HepG2(2.2.15) cells assessed as reduction of HBsAg secretion by enzyme immunoassay. The class given is functional, organism-based. The procedure, abridged:
(§1)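 HepG2 2.2.15 cells grown in modified Eagle's medium with 10% FBS, no antibiotics, 37 °C, 5% CO2. Confluent cultures treated at nontoxic concentrations in medium with 2% FBS, renewed every 3 days. Medium collected at day 6; HBsAg and HBeAg measured by enzyme immunoassay. Values relative to 0.1% DMSO control. IFN-alpha as positive control.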

Assay [3] has as its system Hepatitis B virus. The experiment in a line: Antiviral activity against Hepatitis B virus infected in human HepG2(2.2.15) cells assessed as reduction of HBeAg secretion by enzyme immunoassay. The format is functional, organism-based. The procedure, abridged: as §1
The next assay has as its system AGS. Briefly: Cytotoxicity against human AGS cells. The class given is functional, cell-based.
A further assay deals with Bacillus cereus. The experiment in a line: Antimicrobial activity against Bacillus cereus ATCC 9139 after 24 hrs by broth microdilution method. The format is functional. The following applies: ATCC 9139, 24 h. The procedure, abridged:
(§2)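 MIC by broth microdilution per CLSI guidelines. Strains grown on nutrient agar at 37 °C for 24 h. Inoculum prepared in normal saline against a 0.5 McFarland standard, final density 5 × 10^5 cfu/mL. Compounds dissolved in DMSO, then nutrient broth. 2-fold serial dilutions from 128 down to 0.25 μg/mL. Ampicillin column as positive control.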
A general note: Broth dilution looks for growth in wells or tubes with falling amounts of substance.

Another assay relates to Enterococcus faecalis. The experiment in a line: Antimicrobial activity against Enterococcus faecalis ATCC 29212 after 24 hrs by broth microdilution method. The class given is functional, organism-based. The procedure, abridged: as §2
A further assay relates to Listeria monocytogenes. Briefly: Antimicrobial activity against Listeria monocytogenes ATCC 7644 after 24 hrs by broth microdilution method. The class given is functional, organism-based. The procedure, abridged: as §2
The next assay deals with Pseudomonas aeruginosa. The experiment in a line: Antimicrobial activity against Pseudomonas aeruginosa ATCC 27853 after 24 hrs by broth microdilution method. The class given is functional, organism-based. In outline: as §2
Assay [4] relates to Salmonella enterica subsp. enterica. Briefly: Antimicrobial activity against Salmonella enterica ATCC 13311 after 24 hrs by broth microdilution method. The class given is functional, organism-based. In outline: as §2
The test system of a further assay is Escherichia coli. The experiment in a line: Antimicrobial activity against Escherichia coli ATCC 35150 after 24 hrs by broth microdilution method.
The next assay relates to Staphylococcus aureus. The experiment in a line: Antimicrobial activity against Staphylococcus aureus ATCC 29213 after 24 hrs by broth microdilution method. The format is functional. The settings on record: ATCC 29213, 24 h. The procedure, abridged: as §2

Consider `CC1(C)C=C2[C@H]3C[C@@H](O)[C@@H]4[C@@]5(C)CC[C@@H](O)C(C)(C)[C@@H]5CC[C@@]4(C)[C@]3(C)CC[C@@]2(C(=O)O)CC1` [FATSICARPAIN E], for which the minimum bactericidal concentration (MBC) in the assay with Helicobacter pylori turned out to be 128 µg/mL (≈ 271 µM). The IC50 in [1] was > 50 µM; in the assay with AGS, 47.6 µM. Moreover, the inhibition entry in the assay with Hepatitis B virus [2] and with Hepatitis B virus [3] was “inactive” in each case. This compound also came in with a minimal inhibitory concentration (MIC) against Bacillus cereus of 64 µg/mL (≈ 135 µM). The MIC result (in the assay on Enterococcus faecalis; in the assay with Listeria monocytogenes; with Pseudomonas aeruginosa; in [4]; with Escherichia coli) was “inactive” throughout.

`CC1(C)CC[C@]2(C(=O)O)CC[C@]3(C)C(=CC=C4[C@@]5(C)CC[C@@H](O)C(C)(C)[C@@H]5CC[C@]43C)[C@@H]2C1` [FATSICARPAIN D] had an MBC with Helicobacter pylori of 64 µg/mL (≈ 141 µM). The results for the IC50 (in assay [1]; with AGS) were 28.8 µM and 42.8 µM, respectively. For the same compound, the inhibition result with Hepatitis B virus [2] and with Hepatitis B virus [3] was “inactive” throughout. The MIC in the assay with Bacillus cereus amounted to 8 µg/mL (≈ 17.6 µM). Further, the MIC result (in the assay on Enterococcus faecalis; in the assay on Listeria monocytogenes; with Pseudomonas aeruginosa; in assay [4]; in the assay with Escherichia coli) was “inactive” in each case.

Compound `CO[C@@H]1C=C2[C@@H]3CC(C)(C)CC[C@]3(C(=O)O)CC[C@@]2(C)[C@]2(C)CC[C@H]3C(C)(C)[C@H](O)CC[C@]3(C)[C@@H]12` [FATSICARPAIN F] displayed an MBC in the assay on Helicobacter pylori of 64 µg/mL (≈ 131 µM). Moreover, the IC50 in assay [1] is 23.9 µM; with AGS, > 50 µM. For the same compound, the inhibition entry in the assay with Hepatitis B virus [2] and in the assay on Hepatitis B virus [3] was “inactive” throughout. The same compound gave an MIC against Bacillus cereus of 2 µg/mL (≈ 4.11 µM). Moreover, the MIC entry (in the assay on Enterococcus faecalis; with Listeria monocytogenes; in the assay with Pseudomonas aeruginosa; in assay [4]; in the assay with Escherichia coli) was “inactive” each time.

In the case of `CC1(C)CC[C@@]23CC[C@]4(C)[C@@](C=C[C@@H]5[C@@]6(C)CC[C@@H](O)C(C)(C)[C@@H]6CC[C@]54C)(OC2=O)[C@@H]3C1`, the MBC against Helicobacter pylori is > 128 µg/mL. Also, the IC50 was > 50 µM in assay [1] and 9 µM in the assay with AGS. The inhibition entry in the assay with Hepatitis B virus [2] and with Hepatitis B virus [3] was “inactive” in each case. For the same compound, the MIC entry (in the assay with Enterococcus faecalis; in the assay with Listeria monocytogenes; in the assay on Pseudomonas aeruginosa; in [4]; in the assay with Escherichia coli) was “inactive” each time.

Regarding `CC1(C)CC[C@@]23CC[C@]4(C)[C@@](C=C[C@@H]5[C@@]6(C)CC[C@@H](O)[C@@](C)(CO)[C@@H]6CC[C@]54C)(OC2=O)[C@@H]3C1` [FATSICARPAIN G], the minimal bactericidal concentration (MBC) in the assay on Helicobacter pylori turned out to be 64 µg/mL (≈ 136 µM). Moreover, the concentration for half-maximal inhibition (IC50) is 29.2 µM in [1] and 33.2 µM in the assay on AGS. In addition, the inhibition entry with Hepatitis B virus [2] and with Hepatitis B virus [3] was “inactive” each time. Besides, the MIC result (in the assay with Enterococcus faecalis; with Listeria monocytogenes; in the assay with Pseudomonas aeruginosa; in [4]; with Escherichia coli) was “inactive” each time.

Take `CC1(C)CC[C@]2(C(=O)O)CC[C@]3(C)C(=C2C1)C=C[C@@H]1[C@@]2(C)CC[C@@H](O)C(C)(C)[C@@H]2CC[C@]13C`: the MBC with Helicobacter pylori stood at 128 µg/mL (≈ 282 µM). Further, the IC50 (in assay [1]; with AGS) was > 50 µM each time. Also, the inhibition entry in the assay on Hepatitis B virus [2] and in the assay on Hepatitis B virus [3] was “inactive” each time. For the same compound, the MIC result (with Enterococcus faecalis; with Listeria monocytogenes; in the assay with Pseudomonas aeruginosa; in assay [4]; with Escherichia coli) was “inactive” in each case.

`CC1(C)CC[C@]2(C(=O)O)CC[C@]3(C)C(=C2C1)C=C[C@@H]1[C@@]2(C)CC[C@@H](O)[C@@](C)(CO)[C@@H]2CC[C@]13C` [FATSICARPAIN A] registered an MBC against Helicobacter pylori of 64 µg/mL (≈ 136 µM). Further, the results for the IC50 (in assay [1]; in the assay on AGS) were 18.9 µM and 10.1 µM, respectively. The inhibition result in the assay on Hepatitis B virus [2] and in the assay with Hepatitis B virus [3] was “inactive” in each case. In addition, 32 µg/mL (≈ 68 µM) was the least that counted as inhibitory with Bacillus cereus (MIC). Also, the MIC result (in the assay on Enterococcus faecalis; in the assay with Listeria monocytogenes; in the assay on Pseudomonas aeruginosa; in assay [4]; in the assay on Escherichia coli) was “inactive” each time.

`CC1(C)CC[C@]2(C(=O)O)CC[C@]3(C)C(=C2C1)C=C[C@@H]1[C@@]2(C)CC[C@@H](O)[C@@](C)(C=O)[C@@H]2CC[C@]13C` [FATSICARPAIN C] came in with an MBC with Helicobacter pylori of 64 µg/mL (≈ 137 µM). Further, the IC50 in assay [1] was 16.7 µM; in the assay with AGS, > 50 µM. For the same compound, the inhibition entry in the assay on Hepatitis B virus [2] and with Hepatitis B virus [3] was “inactive” throughout. Besides, the results for the MIC with Bacillus cereus and with Staphylococcus aureus were 32 µg/mL (≈ 68.3 µM) and 64 µg/mL (≈ 137 µM), respectively. Moreover, the MIC entry (with Enterococcus faecalis; in the assay on Listeria monocytogenes; in the assay on Pseudomonas aeruginosa; in [4]; in the assay with Escherichia coli) was “inactive” throughout.

Turning to `CC1(C)CC[C@]2(C(=O)O)CC[C@]3(C)C(=C2C1)C=C[C@@H]1[C@@]2(C)CC[C@H](OS(=O)(=O)O)C(C)(C)[C@@H]2CC[C@]13C` [FATSICARPAIN B], in the assay on Helicobacter pylori, the minimum bactericidal concentration (MBC) stood at 128 µg/mL (≈ 239 µM). Further, the half-maximal inhibitory concentration (IC50) (in [1]; in the assay on AGS) was > 50 µM throughout. Also, the inhibition entry in the assay with Hepatitis B virus [2] and with Hepatitis B virus [3] was “inactive” in each case. Also, the MIC result (in the assay on Enterococcus faecalis; with Listeria monocytogenes; with Pseudomonas aeruginosa; in [4]; in the assay with Escherichia coli) was “inactive” throughout.

(Values after ChEMBL document CHEMBL1821643, “Oleanane-type triterpenoids from the leaves and twigs of Fatsia polycarpa” (J Nat Prod, 2011).)
